From the array DNA melting data of Ke et al. (doi:10.1101/2024.01.08.574731)

Assays:
[1] = folding enthalpy; higher = less favourable; fluorescence melt of hairpins on a sequencing array, two-state fit; conditions: sodium 0.088 M
Method in brief: (§1)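 To match UV melts, fitted temperatures were raised by 9.35 °C. These fits were bootstrapped two-state models that gave melting temperature and folding enthalpy, combined by inverse variance over four replicates. The input was normalised Cy3 fluorescence of library hairpins with annealed Cy3 and quencher oligos on a sequenced MiSeq flow cell, imaged in 50 mM Na-HEPES pH 8.0, 25 mM NaCl in 2.5 °C steps up to 60 °C.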

[2] = melting temperature; fluorescence melt of hairpins on a sequencing array, two-state fit, raised by 9.35 °C to match UV melts; conditions: sodium 0.088 M
Method in brief: as §1

Sequence	folding enthalpy [1]	Tm [2]
GGTATGGGAAACTATGCC ((.((.(....).)).))	-99.2 kJ/mol	30.9 °C
GCCAGGCGAAAGCAAGGC (((..((....))..)))	-111 kJ/mol	60.6 °C
GTCCGCGGAAACGCGAAC ((.((((....)))).))	-69 kJ/mol	50.9 °C
GCGGATAGCCGC ((((....))))	-111 kJ/mol	54.9 °C
GCGTTCGGAAACGAACAC (.(((((....))))).)	-57.3 kJ/mol	45.5 °C
GATCAGCGAAAGCTTATC (((.(((....))).)))	-84.5 kJ/mol	38.9 °C
GGCTTTGGAAACAAAACC ((.((((....)))).))	-114 kJ/mol	36.8 °C
GTACGGCGAAAGCCTAC (((.(((....))))))	-62.3 kJ/mol	44.4 °C
GAACCGCGAAAGCGATTC (((.(((....))).)))	-104 kJ/mol	47.8 °C
GGTTGCGGAAACGTAGCC ((.(.((....)).).))	-114 kJ/mol	40.2 °C
GCTATCCCGAAAGGGAGC (((..(((....))))))	-48.8 kJ/mol	38.9 °C
GTGAGTGGAAACGCTCAC (((((.(....).)))))	-178 kJ/mol	53.7 °C
GCCTTGCGAAAGCATAGC ((..(((....)))..))	-40.5 kJ/mol	50.8 °C
GAATTACGAAAGTAGTTC (((.(((....))).)))	-132 kJ/mol	42.6 °C
GTGTACACGAAAGTGCAC (((..(((....))))))	-79.7 kJ/mol	47.1 °C
GCGTCACGAAAGTGCCGC (((.(((....))).)))	-193 kJ/mol	59.6 °C
GATCAACATGTTGATC ((((((....))))))	-235 kJ/mol	54.7 °C
GTAAACGAAAGTTTTTAC ((((((....)))..)))	-50.1 kJ/mol	24.9 °C
GAACGCGGAAACGCGCTC ((.((((....)))).))	-63 kJ/mol	50.3 °C
GATCGTCAGAACGATC ((((((....))))))	-147 kJ/mol	55.1 °C
GCGCTCCGAAAGGATCGC (((.(((....))).)))	-172 kJ/mol	59.2 °C
GGGCCGGGAAACTGGCCC (((((.(....).)))))	-133 kJ/mol	68.9 °C
GCGAACGCTCGC ((((....))))	-51.2 kJ/mol	59.6 °C

Sequence	folding enthalpy [1]	Tm [2]
GCCTAGCGAAAGCGAAGC ((.(.((....)).).))	-67.2 kJ/mol	41.9 °C
GACGGTGCGAAAGCAGTC (((..(((....))))))	-70.9 kJ/mol	39.9 °C
GATCTCTATAGAGATC ((((((....))))))	-162 kJ/mol	55 °C
GTATTAGCGAAAGCTTAC (((..(((....))))))	-53.6 kJ/mol	25.5 °C
GCGCACGAAAGTGCTCGC ((((((....)))..)))	-56.6 kJ/mol	48.4 °C
TCCAAGAAATTGGA (((((....)))))	-44 kJ/mol	31.2 °C
GGTATTCGAAAGAAAACC (((.(((....))).)))	-137 kJ/mol	39.3 °C
CGGTCGCGGAAACGCCCG (((..(((....))))))	-87.4 kJ/mol	47.1 °C
GCTATTCCGAAAGGAAGC (((..(((....))))))	-61.6 kJ/mol	32.9 °C
GATCATGGAAACGTGATC (((((.(....).)))))	-133 kJ/mol	46.5 °C
GTGCTCGAAAGAGAACAC ((((((....)))..)))	-82 kJ/mol	44.5 °C
GGTGGGGAAACCCACC ((((((....))))))	-180 kJ/mol	68.1 °C
GTTGTTACGAAAGTAAAC (((..(((....))))))	-114 kJ/mol	44.2 °C
GAGTCCGAAAGGACCCTC ((((((....)))..)))	-43.1 kJ/mol	43.5 °C
GTCTCCGAAAGGATCGAC ((((((....)))..)))	-61.3 kJ/mol	31.4 °C
GCTGGCGAAAGCCGCAGC ((((((....)))..)))	-54.1 kJ/mol	52.4 °C
GCAGAGCGAAAGCGCGGC ((.(.((....)).).))	-87.3 kJ/mol	60.1 °C
GATCAGGTGTCTGATC ((((((....))))))	-168 kJ/mol	50.9 °C
GAGTTGCGAAAGCATCTC (((.(((....))).)))	-120 kJ/mol	50.1 °C
GTGGTCGAAAGACTGCAC ((((((....)))..)))	-61.3 kJ/mol	40.8 °C
GTCGTTGCGAAAGCAGAC (((..(((....))))))	-88.2 kJ/mol	49.2 °C
GATCGTCAGGACGATC ((((((....))))))	-191 kJ/mol	58.3 °C
GCTTGGGGAAACCCAAAC (.(((((....))))).)	-60.6 kJ/mol	39.3 °C
